High-throughput results: PubChem, SRMLSC
Many of the other results were omitted from the sample, so hits are more common in it than they were.
Lung fibro prol – antiproliferative effect on LL 47 fibroblasts – human, LL 47 cells, CellTiter-Glo luminescence, primary screen; LL 47 human lung fibroblast viability, ATP luminescence; active compounds read low; hit rate 1.1% among 85,000; viability, % at 10 µM;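 active = viability at or below 50% in the single dose screen; inactive = viability above 50%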;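 also: compound exposure lasted 72 h before the ATP readout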
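Assay system: human lung fibroblast line LL 47, low passage. Input: 1,150 fibroblasts seeded per well. Times: overnight cell rest, 72 h compound treatment at 37 °C. Evaluation: % viability of median cell-only signal. Technique: luminescent ATP detection, CellTiter-Glo. Control set: cell-only wells, no compound.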
HUVEC prolif 384 – inhibitors of HUVEC proliferation, primary screen, cell-based, 384-well. hit rate 1.1% among 86,000. AID 648, 2007. CellTiter-Glo luminescence, 72 h; active compounds read low. viability, % at 10 µM (by protocol);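 active = viability at or below 30%; inactive = viability above 30%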
HCT116 bCat-KO – primary screen for growth suppressors in beta-catenin knockout HCT116 cells (colon tumor, human). HCT116 beta-catenin knockout viability, CellTiter-Glo, 60 h; active compounds read low. viability, % at 10 µM. hit rate 1.5% among 140,000;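 active = viability at or under a set limit, the compound median less 4 SD, cut at about 6% in these data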
HCT116 PTEN-null – growth suppression of PTEN-null HCT116, primary screen, cell-based, CellTiter-Glo; hit rate 1.2% among 140,000; HCT116 PTEN-null viability, 60 h; active compounds read low; viability, % at 10 µM; AID 827, 2007;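 active = viability at or below a set limit, 4 SD under the median of all tested compounds, cut at about 3.7% in these data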;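 also: PTEN knockout HCT116 line with beta catenin targeted HCT116 as companion control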
H69AR inhibit – proliferation blockers of H69AR lung cancer cells, primary screen, cell-based, human, 86K library; H69AR lung tumor viability, ATP luminescence, 72 h; active compounds read low; viability, % at 10 µM; hit rate 6% among 85,000; AID 598, 2007;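 active = viability at or below 40%; inactive = viability above 40%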;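 also: multidrug resistant small cell line overexpressing MRP-1 efflux transporter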
Numbers stand for hits; 0 = inactive; - = no result shown.

SMILES	Lung fibro prol	HUVEC prolif 384	HCT116 bCat-KO	HCT116 PTEN-null	H69AR inhibit
CC1(C)CC(=O)C(C(C#Cc2ccccc2)C2=C(O)CC(C)(C)CC2=O)=C(O)C1	0	0	0	0	29.4
CCC/C(O)=C1\C(=O)CC(C)(C)CC1=Nc1ccc(OC)cc1OC	0	0	0	0	21
CC(C)(C)c1ccc(CN2N=Nc3ccccc3S2(=O)=O)cc1	17.2	9.6	0	0	0.7
CCOc1cc(C(=O)N/N=C/c2ccsc2)cc(OCC)c1OCC	-	-	0	0	-
CCCn1c(NC(=O)c2ccc(Br)cc2)nc2ccccc21	0	0	0	0	32
O=C(c1ccccc1)c1nn(-c2ccc(Cl)cc2)c(=O)cc1C(F)(F)F	-	-	2.2	1.7	-
CC(C)NC(=O)c1ccc(-c2ccccc2C(F)(F)F)o1	0	0	0	0	0
COc1cc(/C=c2\s/c(=C(/C#N)C(=O)N3CCCC3)n(-c3ccccc3)c2=O)ccc1O	0	12	0	0	10
O=C(Nc1ccccc1[N+](=O)[O-])c1nc[nH]c1C(=O)NCCO	-	-	0	0	-
Cc1ccc(C(=O)NC(C)c2ccccc2)o1 (stereo not drawn)	0	0	0	0	0
CCN(CC)c1ccc2cc(C(C)=O)c(=O)oc2c1	0	0	0	0	0
CC(C)(C)c1ccc(Cn2cnc(-c3ccc([N+](=O)[O-])cc3)c2)cc1	-	-	0	0	-
O=C(Nc1ccc(F)cc1)Nc1nnc(-c2ccncc2)s1	-	-	0	0	-
CNc1nc2c(c(=O)n(C)c(=O)n2C)n1Cc1ccccc1	0	0	0	0	0
COc1ccc2cc(C(=O)NCc3ccco3)c(=O)oc2c1	0	0	0	0	0
CCOc1ccc(-c2nc(N)ncc2Oc2cccc(OC)c2)c(O)c1	0	0	0	0	14
Cc1nc([N+](=O)[O-])c(N2CCN(Cc3ccccc3)CC2)n1Cc1ccccc1	0	0	0	0	0
N#Cc1ccc(C2=NC(C(F)(F)F)(C(F)(F)F)c3c(n(Cc4ccco4)c(=O)[nH]c3=O)N2)cc1	0	0	0	0	34.9
O=C(/C=C/c1ccccc1)NCCSCc1ccccc1	-	-	0	0	-
Cc1ccc(C(C)C)c(OCc2nnc(SCC(=O)Nc3ncc(C)s3)n2C)c1	0	0	0	0	9.8
COc1ccccc1/C=C/C(=O)NCC(=O)N/N=C/c1cc(Br)ccc1OC	0	0	0	0	18.6
CCC(C)NC(=O)CSc1nc2ccccc2c(=O)n1CCCC(=O)NCC1CCCO1 (stereo not drawn)	0	0	0	0	0
CCOC(=O)c1c(-c2cccs2)csc1NC(=O)c1ccco1	0	0	0	0	0
Cc1ccc(CSC2=Nc3ccccc3C3=NC(CC(=O)NCc4ccco4)C(=O)N23)cc1 (stereo not drawn)	0	0	0	0	29
Cc1nc([N+](=O)[O-])c(Br)n1CC(=O)c1ccc2ccccc2c1	0	0	0	0	0.4
SMILES	Lung fibro prol	HUVEC prolif 384	HCT116 bCat-KO	HCT116 PTEN-null	H69AR inhibit
COc1ccc(OC)c(C(=O)COC(=O)c2ccc(C)o2)c1	0	0	0	0	0
Nc1c(C(=O)NCc2ccco2)c2nc3ccccc3nc2n1CCc1ccccc1F	0	0	0	0	26.9
Cc1ncsc1C(=O)N1N=C2/C(=C/c3ccccc3)CCCC2C1c1ccccc1 (stereo not drawn)	-	-	0	0	-
N#CC(c1cccc(Cl)c1)c1ccc2c(C(F)(F)F)cc(C(F)(F)F)nc2n1 (stereo not drawn)	20	14	0.8	1.0	4.3
O=C(N/N=C/c1cccc(C(F)(F)F)c1)C1CCN(c2ncc(C(F)(F)F)cc2Cl)CC1	-	-	4.0	2.1	-
O=C(Nc1ccccc1N1CCOCC1)c1cc(-c2ccco2)nc2ccccc12	0	0	0	0	5.8
Cc1c(/C=N/n2cnnc2)c2ccccc2n1CCOc1ccccc1	-	0	0	0	32
CCn1c(C)nc2cc(C(=O)n3cc(C(=O)c4ccccc4O)cn3)ccc21	-	-	0	0	-
COc1ccc(/C(N)=N/OC(=O)c2ccc(C)c([N+](=O)[O-])c2)cc1OC	0	0	0	0	24
O=C(NCCNS(=O)(=O)c1cccc(C(F)(F)F)c1)c1cc(OCC(F)(F)F)ccc1OCC(F)(F)F	-	-	0	0	-
O=Cc1ccccc1OCCOc1ccccc1C=O	0	0	0	0	23.2
Cc1nnc2n(-c3ccccc3)c(=O)c3c4c(sc3n12)COC(C(C)C)C4 (stereo not drawn)	0	0	0	0	0
O=C(CCN1C(=O)COc2ccccc21)NCc1cccnc1	-	-	0	0	-
